Measurements published in ChEMBL document CHEMBL3112405, “A-ring modified betulinic acid derivatives as potent cancer preventive agents” (Bioorg Med Chem Lett, 2014).

Columns and labels:
Mus musculus [1] = organism: Mus musculus; test: Inhibition of DMBA-TPA-induced carcinogenesis in mouse skin assessed as reduction of number of papilloma at 85 nmol after 8 weeks relative to control; assay type: functional; design: scale not given: the % may be the effect or the level left
How it was run: (§1)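 Two-stage mouse skin model. Initiation used DMBA (390 nmol). Promotion used TPA (1.7 nmol) twice weekly, starting 1 week after initiation. Test compound (85 nmol) was given with TPA. Papilloma incidence (% of mice bearing papillomas) and average papillomas per mouse were monitored over 20 weeks against a TPA-alone control.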

Raji [2] = test: Chemopreventive activity in human Raji cells assessed as inhibition of TPA-induced EBV-early antigen activation by measuring EBV-EA positive cells at 1000 molar ratio/20 ng/ml of TPA after 48 hrs by immunofluorescence analysis relative to control; assay type: cell-based; design: scale not given: the % may be the effect or the level left; details: human gammaherpesvirus 4
How it was run: (§2)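 Raji cells (EBV genome-carrying, Burkitt's lymphoma-derived, virus non-producer), grown in RPMI-1640 with 10% FBS. Cells were incubated 48 h at 37 °C with n-butyric acid (4 mM), TPA ([…] = 20 ng, in DMSO) and test compound in DMSO at 10–1000 mol ratio/TPA. EBV-EA-positive cells were detected by indirect immunofluorescence using NPC patient serum, with at least 500 cells counted. Triplicates were run, expressed relative to the butyrate+TPA control (100%). Viability was checked by Trypan blue.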

Mus musculus [3] = organism: Mus musculus; test: Inhibition of DMBA-TPA-induced carcinogenesis in mouse skin assessed as reduction of number of papilloma at 85 nmol after 11 weeks relative to control; assay type: functional; design: scale not given: the % may be the effect or the level left; how it was run: as §1
[4] = Chemopreventive activity in human Raji cells assessed as molar ratio of compound required to inhibit 50% of control of inhibition of TPA-induced EBV-early antigen activation after 48 hrs by immunofluorescence analysis; assay type: cell-based, human gammaherpesvirus 4
How it was run: (§3)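 Raji cells (EBV genome-carrying, virus non-producer; cultured in RPMI-1640 with 10% FBS) incubated 48 h at 37 °C with n-butyric acid (4 mM), TPA ([…] = 20 ng) and test compounds in DMSO. EBV-EA positive cells were detected by indirect immunofluorescence with NPC patient serum, counting ≥500 cells, triplicate. Results were expressed relative to the butyric acid+TPA control (100%). Viability was checked by Trypan blue.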

Raji [5] = test: Chemopreventive activity in human Raji cells assessed as inhibition of TPA-induced EBV-early antigen activation by measuring EBV-EA positive cells at 500 molar ratio/20 ng/ml of TPA after 48 hrs by immunofluorescence analysis; assay type: cell-based; design: scale not given: the % may be the effect or the level left; details: human gammaherpesvirus 4; how it was run: as §2
Raji [6] = test: Chemopreventive activity in human Raji cells assessed as inhibition of TPA-induced EBV-early antigen activation by measuring EBV-EA positive cells at 10 molar ratio/20 ng/ml of TPA after 48 hrs by immunofluorescence analysis; assay type: cell-based; design: scale not given: the % may be the effect or the level left; details: human gammaherpesvirus 4; how it was run: as §3
Raji [7] = test: Chemopreventive activity in human Raji cells assessed as inhibition of TPA-induced EBV-early antigen activation by measuring EBV-EA positive cells at 100 molar ratio/20 ng/ml of TPA after 48 hrs by immunofluorescence analysis; assay type: cell-based; design: scale not given: the % may be the effect or the level left; details: human gammaherpesvirus 4; how it was run: as §2

For C=C(C)[C@@H]1CC[C@]2(C)[C@H](CC[C@@H]3[C@H]4[C@H](C(C)C)CC[C@]4(C(=O)O)CC[C@]32C)[C@@]1(C)CCC(=O)O, the Activity (Mus musculus [1]) was 0%, the Activity (Raji [2]) was 0% and the Activity (Mus musculus [3]) was 10%. For the same compound, the IC50 [4] was 295 molar ratio, the Activity (Raji [5]) was 26.6% and the Activity (Raji [6]) was 91.6%. For the same compound, the Activity (Raji [7]) was 65.1%.
Compound CC(=O)NCCCCCCCNC(=O)[C@]12CC[C@@H](C(C)C)[C@@H]1[C@H]1CC[C@@H]3[C@@](C)(CCC(=O)O)[C@H](C(C)COC(=O)CC(C)(C)C(=O)O)CC[C@@]3(C)[C@]1(C)CC2 (stereo partly drawn) has an Activity (Raji [2]) of 11.3%, an IC50 [4] of 501 molar ratio and an Activity (Raji [5]) of 57.2%. For the same compound, the Activity (Raji [6]) was 100% and the Activity (Raji [7]) was 81.3%.
In the case of COC(=O)CC[C@]1(C)[C@H]2CC[C@@H]3[C@H]4[C@H](C(C)C)CC[C@]4(C(=O)NCCCCCCCNC(C)=O)CC[C@@]3(C)[C@]2(C)CC[C@H]1C(C)COC(C)=O (stereo partly drawn), the Activity (Raji [2]) is reported as 7.8%, the IC50 [4] is reported as 490 molar ratio and the Activity (Raji [5]) is reported as 56%. For the same compound, the Activity (Raji [6]) was 100% and the Activity (Raji [7]) was 79.4%.
For COC(=O)CC[C@]1(C)[C@H]2CC[C@@H]3[C@H]4[C@H](C(C)C)CC[C@]4(C(=O)O)CC[C@@]3(C)[C@]2(C)CC[C@H]1C(C)COC(=O)CC(C)(C)C(=O)O (stereo partly drawn), the Activity (Raji [2]) was 3.7%, the IC50 [4] was 386 molar ratio and the Activity (Raji [5]) was 36.4%. It also gave an Activity (Raji [6]) of 100% and an Activity (Raji [7]) of 71.3%.
C=C(C)[C@@H]1CC[C@]2(C)[C@H](CC[C@@H]3[C@H]4[C@H](C(C)C)CC[C@]4(C(=O)NCCCCCCCNC(C)=O)CC[C@]32C)[C@@]1(C)CCC(=O)O gave an Activity (Raji [2]) of 6.7%, an IC50 [4] of 460 molar ratio and an Activity (Raji [5]) of 50.2%. The Activity (Raji [6]) was 100% and the Activity (Raji [7]) was 76.3%.
C=C(C)[C@@H]1CC[C@]2(C(=O)O)CC[C@]3(C)[C@H](CC[C@@H]4[C@@]5(C)CC[C@H](OC(=O)CC(C)(C)C(=O)O)C(C)(C)[C@@H]5CC[C@]43C)[C@@H]12 [BEVIRIMAT] showed an Activity (Raji [2]) of 6.1%, an IC50 [4] of 396 molar ratio and an Activity (Raji [5]) of 36.1%. For the same compound, the Activity (Raji [7]) was 74.2%.
In the case of CC(=O)NCCCCCCCNC(=O)[C@]12CC[C@@H](C(C)C)[C@@H]1[C@H]1CC[C@@H]3[C@@](C)(CCC(=O)O)[C@H](C(C)CO)CC[C@@]3(C)[C@]1(C)CC2 (stereo partly drawn), the Activity (Raji [2]) is reported as 6.6%, the IC50 [4] is reported as 471 molar ratio and the Activity (Raji [5]) is reported as 52.1%. The Activity (Raji [6]) was 100% and the Activity (Raji [7]) was 77.5%.
C=C(C)[C@@H]1CC[C@]2(C)[C@H](CC[C@@H]3[C@H]4[C@H](C(C)C)CC[C@]4(C(=O)O)CC[C@]32C)[C@@]1(C)CCC(=O)OC gave an Activity (Raji [2]) of 0%, an IC50 [4] of 311 molar ratio and an Activity (Raji [5]) of 29.1%. For the same compound, the Activity (Raji [6]) was 94.2% and the Activity (Raji [7]) was 66.9%.
Work on C=C(C)[C@@H]1CC[C@]2(C)[C@H](CC[C@@H]3[C@H]4[C@H](C(C)C)CC[C@]4(C(=O)NCCCCCCCNC(C)=O)CC[C@]32C)[C@@]1(C)CCC(=O)OC yielded an Activity (Raji [2]) of 7.1%, an IC50 [4] of 479 molar ratio and an Activity (Raji [5]) of 54.4%. For the same compound, the Activity (Raji [6]) was 100% and the Activity (Raji [7]) was 77.2%.
With COC(=O)CC[C@]1(C)[C@H]2CC[C@@H]3[C@H]4[C@H](C(C)C)CC[C@]4(C(=O)O)CC[C@@]3(C)[C@]2(C)CC[C@H]1C(C)CO (stereo partly drawn) the Activity (Mus musculus [1]) was 0%, the Activity (Raji [2]) was 0% and the Activity (Mus musculus [3]) was 10%. For the same compound, the IC50 [4] was 323 molar ratio, the Activity (Raji [5]) was 31.6% and the Activity (Raji [6]) was 96.3%. For the same compound, the Activity (Raji [7]) was 68.1%.
With COc1cc(/C=C/C(=O)CC(=O)/C=C/c2ccc(O)c(OC)c2)ccc1O [CURCUMIN] the Activity (Raji [2]) was 0%, the IC50 [4] was 341 molar ratio and the Activity (Raji [5]) was 22.8%. It also gave an Activity (Raji [6]) of 100% and an Activity (Raji [7]) of 81.7%.
For COC(=O)CC[C@]1(C)[C@H]2CC[C@@H]3[C@H]4[C@H](C(C)C)CC[C@]4(C(=O)O)CC[C@@]3(C)[C@]2(C)CC[C@H]1C(C)COC(C)=O (stereo partly drawn), the Activity (Raji [2]) was 0%, the IC50 [4] was 335 molar ratio and the Activity (Raji [5]) was 33.8%. The Activity (Raji [6]) was 98.2% and the Activity (Raji [7]) was 68.8%.
With CC(=O)NCCCCCCCNC(=O)[C@]12CC[C@@H](C(C)C)[C@@H]1[C@H]1CC[C@@H]3[C@@]4(C)CCC(=O)OC(C)(C)[C@@H]4CC[C@@]3(C)[C@]1(C)CC2 the Activity (Raji [2]) was 15.3%, the IC50 [4] was 523 molar ratio and the Activity (Raji [5]) was 61.4%. It also gave an Activity (Raji [6]) of 100% and an Activity (Raji [7]) of 83.2%.
